The results in this text go back to article PMC5900894 (Chemmedchem, 2018).

The test system of data set [1] is human peripheral blood mononuclear cells. The data set is described as follows: IL‐1β production in LPS‐stimulated human PBMCs. The format is cell-based. To be noted: pre‐incubated 30 min, LPS 100 ng mL^−1, overnight; tested 0.1, 1, 5, 10 μM. In outline:
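PBMCs came from buffy coats diluted 1:1 in PBS and separated by density gradient centrifugation. Cells were washed, checked for viability with 0.1 % trypan blue, and resuspended in RPMI 1640 with 10 % FBS, penicillin and streptomycin in U-bottom wells. Test glycolipid alone or its 1:1 mix with peptide (0.1, 1, 5, 10 μM) was added 30 min before smooth LPS (100 ng mL⁻¹). IL-1β release was the read-out.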

The nature of data set [2]: DOSY NMR diffusion coefficient / aggregation. The data set is classed as physicochemical. To be noted: FP7 500 μM alone, 310 K, 10 % DMSO in PBS 100 mM pH 5.5. A digest of the protocol:
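Test glycolipid was diluted from a 50 mM DMSO stock into 100 mM PBS pH 5.5 (final DMSO 10 %) and examined at 500 μM by DOSY NMR. Spectra were recorded on the glycolipid alone, then after stepwise peptide additions up to [peptide]/[glycolipid] molar ratios of 0.06 or 0.1. Peptides came from 20 mM DMSO stocks.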

Turning to `CCCCCCCCCCCCCC(=O)N[C@H]1[C@@H](OP(=O)(O)O)O[C@H](CO)[C@@H](OP(=O)(O)O)[C@@H]1OC(=O)CCCCCCCCCCCCC` [FP7], the “concentration halving the amount of IL‐1β released” value in data set [1] amounted to 5 µM. Also, the “D (diffusion coefficient of FP7)” value in data set [2] was 6.31×10^−11 m^2 s^−1.
